Laboratory results: ChEMBL document CHEMBL5113395, “Azetidin-2-one-based small molecules as dual hHDAC6/HDAC8 inhibitors: Investigation of their mechanism of action and impact of dual inhibition profile on cell viability” (Eur J Med Chem, 2022)
The source made the active and inactive calls. No cut-off for these calls is given here.

How the values were obtained:
[1] = molecular target: Histone deacetylase 1 (Homo sapiens, UniProt Q13547); assay: Inhibition of recombinant human full length C-terminal FLAG/His-tagged HDAC1 expressed in Sf9 insect cells using ZMAL (Z-(Ac)Lys-AMC as substrate measured after 90 mins by fluorescence plate reader analysis
Sequence of Histone deacetylase 1 (Q13547 whole entry): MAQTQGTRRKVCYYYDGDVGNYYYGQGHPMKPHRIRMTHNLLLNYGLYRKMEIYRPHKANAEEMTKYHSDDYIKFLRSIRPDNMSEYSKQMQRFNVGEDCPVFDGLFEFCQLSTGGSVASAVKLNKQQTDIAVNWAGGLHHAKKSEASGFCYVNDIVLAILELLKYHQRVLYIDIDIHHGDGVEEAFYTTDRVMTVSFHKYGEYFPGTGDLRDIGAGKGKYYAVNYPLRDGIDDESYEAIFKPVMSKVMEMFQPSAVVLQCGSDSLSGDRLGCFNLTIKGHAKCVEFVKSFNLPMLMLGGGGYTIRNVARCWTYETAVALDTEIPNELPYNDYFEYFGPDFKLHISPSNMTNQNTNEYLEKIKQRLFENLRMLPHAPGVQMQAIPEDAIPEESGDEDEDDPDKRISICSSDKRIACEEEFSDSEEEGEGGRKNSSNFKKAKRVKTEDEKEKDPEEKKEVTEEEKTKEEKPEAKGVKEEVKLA

[2] = molecular target: T1, Histone deacetylase 8 (Homo sapiens, UniProt Q9BY41); assay: Inhibition of recombinant human HDAC8 using FLUOR DE LYS as substrate preincubated for 15 mins followed by substrate addition measured after 1 hrs by fluorescence plate reader analysis
T1 sequence (Q9BY41 whole entry): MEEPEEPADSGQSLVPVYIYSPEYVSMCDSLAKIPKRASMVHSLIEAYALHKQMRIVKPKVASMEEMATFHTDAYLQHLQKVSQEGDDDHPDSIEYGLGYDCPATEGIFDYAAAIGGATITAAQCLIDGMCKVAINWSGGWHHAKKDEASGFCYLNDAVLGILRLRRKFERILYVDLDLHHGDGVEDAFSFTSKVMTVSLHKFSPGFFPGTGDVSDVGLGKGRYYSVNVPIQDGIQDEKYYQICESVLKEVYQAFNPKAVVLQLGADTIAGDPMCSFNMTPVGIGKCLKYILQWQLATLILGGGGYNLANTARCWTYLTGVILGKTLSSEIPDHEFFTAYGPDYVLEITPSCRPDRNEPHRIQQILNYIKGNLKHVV
Summary of the method: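 Kit recombinant human HDAC8 (0.45 U/reaction) was preincubated 15 min with compound (0.5% DMSO; DMSO-only control). Fluor de Lys substrate was then added at 50 µM final and the reaction ran 1 h at 30 °C. It was quenched with 2 µM TSA in Developer II for a further 1 h at 30 °C, and fluorescence read at ex 370/em 450 nm. IC50 came from nonlinear dose–response fitting.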

[3] = species: Homo sapiens; assay: Selectivity index, ratio of IC50 for inhibition of recombinant human full length N-terminal GST-tagged HDAC6 expressed in Sf9 cells to IC50 for inhibition of recombinant human HDAC8
Summary of the method: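 HDAC1 and HDAC6 IC50 values from the ZMAL fluorogenic assay: 37 °C for 90 min, then trypsin/TSA development, read at ex 390/em 460 nm. HDAC8 IC50 from the kit enzyme (0.45 U/reaction), 0.5% DMSO, 15 min preincubation with compound, 50 μM Fluor de Lys substrate, 1 h at 30 °C. HDAC8 reaction quenched with TSA (2 μM) in developer, 1 h, read at ex 370/em 450 nm, IC50 by nonlinear regression. Ratio of IC50s.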

[4] = species: Homo sapiens; assay: Selectivity index, ratio of IC50 for inhibition of recombinant human full length C-terminal FLAG/His-tagged HDAC1 expressed in Sf9 insect cells to IC50 for inhibition of recombinant human full length N-terminal GST-tagged HDAC6 expressed in Sf9 cells
Summary of the method: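 Human recombinant HDAC1 or HDAC6 in Tris-HCl pH 8.0 buffer (NaCl, KCl, MgCl2, 1 mg/mL BSA). Incubated with inhibitor dilutions in DMSO and fluorogenic ZMAL substrate (126 μM) at 37 °C for 90 min. Stopped with trichostatin A/trypsin, 30 min at 37 °C. Fluorescence read at ex 390/em 460 nm. IC50 from at least three determinations; ratio HDAC1/HDAC6 IC50.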

[5] = molecular target: T2, Histone deacetylase 8 (Homo sapiens) (UniProt Q9BY41); assay: Inhibition of HDAC8 in human U-937 cells assessed as increase in acetylation level of SMC3 at 10 uM measured after 48 hrs by Western blot analysis; assay type: cell-based
T2 sequence (whole entry): T1 sequence (Q9BY41 whole entry)
Summary of the method: (§1)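 HCT116 or U937 cells were treated at 10 µM for 24–48 h and lysed in NP40 buffer with protease/phosphatase inhibitors. 50 µg protein was resolved by SDS-PAGE and probed with anti-acetyl-SMC3 (Lys105/106, 1:1000), normalized to GAPDH (1:3000). PCI served as positive control, and band intensities were semi-quantified by densitometry.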

[6] = molecular target: T2, Histone deacetylase 8 (Homo sapiens); assay: Inhibition of HDAC8 in human HCT-116 cells assessed as increase in acetylation level of SMC3 at 10 uM measured after 24 hrs by Western blot analysis; assay type: cell-based; summary of the method: as §1
[7] = Metabolic stability in human liver microsome assessed as apparent decay constant at 5 uM in presence of NADPH incubated up to 60 mins by HPLC analysis; assay type: ADME; conditions: microsomes, 1 h
Summary of the method: (§2)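 Compound in MeCN was incubated at 5 µM and 37 °C in 100 mM phosphate buffer pH 7.4 with 0.5 mg/mL human or mouse liver microsomal protein. Reactions were started with an NADPH-regenerating system (2 mM NADPH, glucose-6-phosphate, G6PDH, MgCl2) and stopped with MeCN over 0–60 min. Remaining compound was measured by HPLC-UV at 254 nm, in triplicate, with first-order decay fitting.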

[8] = Metabolic stability in human liver microsome assessed as intrinsic clearance at 5 uM measured per mg protein in presence of NADPH incubated up to 60 mins by HPLC analysis; assay type: ADME; conditions: microsomes, 1 h; summary of the method: as §2
[9] = Metabolic stability in mouse liver microsome assessed as apparent decay constant at 5 uM in presence of NADPH incubated up to 60 mins by HPLC analysis; assay type: ADME; conditions: liver microsomes; summary of the method: as §2
[10] = Metabolic stability in mouse liver microsome assessed as half life at 5 uM in presence of NADPH incubated up to 60 mins by HPLC analysis; assay type: ADME; conditions: liver microsomes; summary of the method: as §2
[11] = Metabolic stability in mouse liver microsome assessed as intrinsic clearance at 5 uM measured per mg protein in presence of NADPH incubated up to 60 mins by HPLC analysis; assay type: ADME; conditions: microsomes, 1 h
Summary of the method: (§3)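 Compound (in MeCN) at 5 μM incubated at 37 °C in 100 mM phosphate buffer pH 7.4 with 0.5 mg/mL liver microsomal protein (rat, mouse or human). CYP reactions started with NADPH-generating system (2 mM NADPH, glucose-6-phosphate, G6P dehydrogenase, MgCl2). Stopped with MeCN at intervals over 0–60 min. Remaining parent quantified by HPLC-UV at 254 nm. Ln % recovery vs time fitted to first-order decay. Triplicate incubations.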

[12] = Metabolic stability in rat liver microsome assessed as apparent decay constant at 5 uM in presence of NADPH incubated up to 60 mins by HPLC analysis; assay type: ADME; conditions: liver microsomes; summary of the method: as §3
[13] = Metabolic stability in rat liver microsome assessed as half life at 5 uM in presence of NADPH incubated up to 60 mins by HPLC analysis; assay type: ADME; conditions: liver microsomes; summary of the method: as §3
[14] = tested on: Danio rerio; assay: In vivo inhibition of HDAC8 in zebrafish AB embryos assessed as increase in acetylation level of alpha-tubulin at 20 to 75 uM measured after 24 hrs by Western blot analysis; assay type: functional, organism-based; conditions: dose 20-75 µM
[15] = Toxicity in zebrafish AB embryos at 25 to 75 uM measured after 24 hrs; conditions: Danio rerio, in vivo
[16] = Toxicity in zebrafish AB embryos assessed as tolerance at 25 to 75 uM measured after 24 hrs; conditions: Danio rerio, in vivo
[17] = tested on: Danio rerio; assay: In vivo inhibition of HDAC6 in zebrafish AB embryos assessed as increase in acetylation level of alpha-tubulin at 25 to 75 uM measured after 24 hrs by Western blot analysis; conditions: dose 25-75 µM

| SMILES | IC50 [1] [nM] | IC50 [2] [nM] | Ratio IC50 [3] | Ratio IC50 [4] | inhibition [5] | inhibition [6] | K [7] [min⁻¹] | CLH [8] [µL/min] | k el at 1 h, 5 µM [9] [s⁻¹] | half-life at 5 µM [10] [h] | CLH [11] [µL/min] | k el at 1 h, 5 µM [12] [s⁻¹] | half-life at 5 µM [13] [h] | Activity [14] | Activity [15] | Activity [16] | Activity [17] |
| --- | --- | --- | --- | --- | --- | --- | --- | --- | --- | --- | --- | --- | --- | --- | --- | --- | --- |
| O=C(NO)c1ccc(CC(=O)N2CCC(N3CC(c4ccccc4)(c4ccccc4)C3=O)CC2)cc1 | 9700 | 113 | 1 | 106 | Active | Active |  |  |  |  |  |  |  |  |  |  |  |
| O=C(NO)c1ccc(CNC(=O)N2CCC(N3C(=O)[C@H](c4ccccc4)[C@H]3c3ccccc3)CC2)cc1 (racemic) | 4200 | 42 | 2 | 200 | Active | Active | 0.0129 | 32.28 | 0.000182 | 1.07 | 35.38 | 0.000135 | 1.43 | Active | Non-Toxic | Non-Toxic | Active |
| O=C(NO)c1ccc(CNC(=O)N2CCC(N3CC(c4ccccc4)(c4ccccc4)C3=O)CC2)cc1 | 4300 | 99 | 29 | 1260 | Active | Active | 0.0362 | 90.5 | 0.000173 | 1.12 | 33.63 | 0.000118 | 1.63 | Active | Non-Toxic | Non-Toxic | Active |
